From PMC3496166 (Scientific Reports, 2012) come the findings set out here.

Read-outs that look alike come from different tables or passages of the source.

The target of data set [1] is IF2 (Escherichia coli, UniProt P0A705). The data set is described as follows: isothermal titration calorimetry. The format is binding. The essentials:
(§1)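 Assay used 6His-tagged E. coli protein, purified with an added Ni-NTA step. ITC ran at 5 or 25°C in pH 7.5 phosphate buffer (5 mM K2HPO4, 95 mM KCl, 5 mM MgCl2, 1 mM DTT, 10% glycerol). G nucleotide or 27-nt SRL RNA (50–500 μM in syringe) was titrated into protein (5–40 μM in cell), some runs with 500 μM nucleotide or 200 μM SRL added. Dilution heat subtracted; one-site nonlinear fit.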

The target of data set [2] is EF-G (Escherichia coli, UniProt P0A6M8). The data set is described as follows: isothermal titration calorimetry. Format: binding. In a few lines:
as §1

Data set [3] concerns the target T1, EF-G (E. coli, UniProt P0A6M8 1-704). Nature of the data set: ITC. A general note: ITC needs no label: the signal is the heat of the interaction.
Data set [4] addresses T1, EF-G. The data set is described as follows: ITC. The source holds these as a separate data set.
Data set [5] addresses T2, IF2 (E. coli, UniProt P0A705 1-890). Nature of the data set: ITC.
Data set [6] has as its target T2, IF2. Nature of the data set: ITC. This is another data set of the same source.
For data set [7], the target named is T1, EF-G. The data set is described as follows: ITC. The source holds these as a separate data set.

T1 sequence (P0A6M8 whole entry): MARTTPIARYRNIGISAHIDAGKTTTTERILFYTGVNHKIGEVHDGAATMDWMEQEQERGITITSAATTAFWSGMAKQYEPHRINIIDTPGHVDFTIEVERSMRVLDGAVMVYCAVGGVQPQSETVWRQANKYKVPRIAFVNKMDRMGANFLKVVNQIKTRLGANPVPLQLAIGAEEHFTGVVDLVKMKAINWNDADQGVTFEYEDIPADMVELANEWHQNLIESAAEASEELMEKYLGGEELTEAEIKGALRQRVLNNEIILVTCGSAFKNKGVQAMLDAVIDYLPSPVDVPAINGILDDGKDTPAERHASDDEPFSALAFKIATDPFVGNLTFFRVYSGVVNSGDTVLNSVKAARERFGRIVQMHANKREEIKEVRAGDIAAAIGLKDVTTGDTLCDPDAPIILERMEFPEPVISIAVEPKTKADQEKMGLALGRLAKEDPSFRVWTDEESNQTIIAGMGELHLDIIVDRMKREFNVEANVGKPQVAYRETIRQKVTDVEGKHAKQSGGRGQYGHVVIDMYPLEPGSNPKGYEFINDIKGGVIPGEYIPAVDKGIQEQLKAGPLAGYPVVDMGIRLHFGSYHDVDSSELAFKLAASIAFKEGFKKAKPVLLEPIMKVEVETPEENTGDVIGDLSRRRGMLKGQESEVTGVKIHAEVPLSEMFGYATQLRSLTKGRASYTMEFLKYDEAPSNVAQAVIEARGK
Chain of IF2 (Escherichia coli, UniProt P0A705) (P0A705 whole entry): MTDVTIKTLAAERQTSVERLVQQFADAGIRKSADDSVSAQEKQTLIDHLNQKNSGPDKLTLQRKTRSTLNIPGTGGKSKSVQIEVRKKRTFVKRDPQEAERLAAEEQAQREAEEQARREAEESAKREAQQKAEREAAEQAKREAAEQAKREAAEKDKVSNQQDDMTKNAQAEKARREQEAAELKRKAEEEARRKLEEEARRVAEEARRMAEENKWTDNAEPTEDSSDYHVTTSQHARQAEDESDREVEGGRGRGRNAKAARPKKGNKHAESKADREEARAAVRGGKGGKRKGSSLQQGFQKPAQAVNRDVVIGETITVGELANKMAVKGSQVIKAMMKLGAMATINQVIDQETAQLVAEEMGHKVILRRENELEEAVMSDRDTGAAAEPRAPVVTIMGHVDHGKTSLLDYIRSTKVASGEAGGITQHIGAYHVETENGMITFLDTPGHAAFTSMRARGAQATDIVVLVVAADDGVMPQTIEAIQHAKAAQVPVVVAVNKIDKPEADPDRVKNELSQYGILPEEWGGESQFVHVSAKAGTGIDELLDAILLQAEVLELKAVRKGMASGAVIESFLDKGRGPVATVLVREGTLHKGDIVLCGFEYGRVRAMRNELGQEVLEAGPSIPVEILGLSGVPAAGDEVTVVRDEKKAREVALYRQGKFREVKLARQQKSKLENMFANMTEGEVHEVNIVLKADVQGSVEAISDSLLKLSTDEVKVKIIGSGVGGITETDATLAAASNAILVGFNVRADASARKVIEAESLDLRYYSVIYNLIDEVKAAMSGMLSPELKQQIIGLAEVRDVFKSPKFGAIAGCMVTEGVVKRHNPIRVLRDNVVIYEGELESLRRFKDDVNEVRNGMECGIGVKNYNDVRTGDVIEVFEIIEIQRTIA
T2 sequence (P0A705 whole entry): as above
Chain of EF-G (Escherichia coli, UniProt P0A6M8) (P0A6M8 2-704): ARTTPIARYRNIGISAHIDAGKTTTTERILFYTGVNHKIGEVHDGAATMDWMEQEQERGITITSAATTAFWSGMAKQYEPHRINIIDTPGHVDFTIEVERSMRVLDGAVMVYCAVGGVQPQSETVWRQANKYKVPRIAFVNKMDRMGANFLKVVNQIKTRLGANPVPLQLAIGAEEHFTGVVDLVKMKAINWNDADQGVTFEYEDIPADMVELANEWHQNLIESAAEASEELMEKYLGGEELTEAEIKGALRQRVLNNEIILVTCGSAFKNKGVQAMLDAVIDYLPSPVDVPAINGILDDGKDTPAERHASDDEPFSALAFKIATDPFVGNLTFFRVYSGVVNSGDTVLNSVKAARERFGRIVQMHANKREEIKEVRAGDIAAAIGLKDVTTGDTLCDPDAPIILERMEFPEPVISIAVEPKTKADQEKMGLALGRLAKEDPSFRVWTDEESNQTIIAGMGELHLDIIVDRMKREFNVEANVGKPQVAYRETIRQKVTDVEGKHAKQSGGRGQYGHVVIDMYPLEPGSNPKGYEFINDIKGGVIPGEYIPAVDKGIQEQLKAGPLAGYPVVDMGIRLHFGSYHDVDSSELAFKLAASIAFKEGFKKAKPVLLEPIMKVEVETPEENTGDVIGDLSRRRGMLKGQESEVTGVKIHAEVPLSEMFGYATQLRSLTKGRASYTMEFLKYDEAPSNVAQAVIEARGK

By Kd is commonly meant the free concentration of one partner at which half of the binding sites on the other are occupied at equilibrium, for simple one-to-one binding. Low readings indicate a tighter complex, high ones a looser complex. In the case of `Nc1nc2c(ncn2[C@@H]2O[C@H](COP(=O)(O)OP(=O)(O)O)[C@@H](O)[C@H]2O)c(=O)[nH]1` [GDP], the figures for the dissociation constant Kd on IF2 [1] and on EF-G [2] were 1600 nM and 1800 nM, respectively.

In the case of `Nc1nc2c(ncn2[C@@H]2O[C@H](COP(=O)(O)OP(=O)(O)OP(=O)(O)O)[C@@H](O)[C@H]2O)c(=O)[nH]1` [GTP], the dissociation constant (Kd) on IF2 [1] was determined as 6700 nM; at EF-G [2], 2700 nM.

In the case of GGGCUCCUAGUACGAGAGGACCGGAGU (structured_RNA) [SRL RNA wt (27 nt)], the dissociation constant (Kd) with EF-G [3] was determined as 5900 nM; in the data set with EF-G [4], 4200 nM; in the data set with IF2 [5] it was 670 nM; in the data set with IF2 [6] it was 1000 nM; in the data set with EF-G [7] it was 3700 nM.
